Compound activity deposited in PubChem by The Scripps Research Institute Molecular Screening Center.
M4 antag – CHRM4 antagonism in calcium assay; AID 624125; hit rate 0.73% among 360,000; CHO-hM4 cells, ACh EC80, Fluo-8 calcium fluorescence; inhibition, % at 3 µM; P08173;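 active = inhibition above its plate's cutoff, the mean inhibition of sample wells plus 3 SD, cut at about 27% in these data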;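 also: 0% = acetylcholine EC80 with DMSO and 100% = DMSO without agonist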
Target sequence (P08173 whole entry, looked up): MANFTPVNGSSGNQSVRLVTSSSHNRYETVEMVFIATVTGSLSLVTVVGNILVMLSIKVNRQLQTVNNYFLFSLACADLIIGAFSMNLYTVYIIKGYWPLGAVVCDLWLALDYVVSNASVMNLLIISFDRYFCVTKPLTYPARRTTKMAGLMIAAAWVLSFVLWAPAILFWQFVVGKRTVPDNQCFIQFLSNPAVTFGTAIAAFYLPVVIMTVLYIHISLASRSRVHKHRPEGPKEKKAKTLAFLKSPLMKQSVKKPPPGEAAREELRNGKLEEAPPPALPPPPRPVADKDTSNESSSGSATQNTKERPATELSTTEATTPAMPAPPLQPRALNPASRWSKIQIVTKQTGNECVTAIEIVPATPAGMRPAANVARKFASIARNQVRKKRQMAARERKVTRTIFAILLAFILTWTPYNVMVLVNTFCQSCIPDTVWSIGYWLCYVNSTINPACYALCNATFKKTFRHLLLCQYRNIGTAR
CHRM5 agonist – agonists of human muscarinic M5 receptor (CHRM5); P08912; CHO-K1 hM5 cells, Fluo-8 calcium fluorescence; 0% DMSO wells, 100% maximal acetylcholine response; activation, % at 3 µM; hit rate 0.19% among 360,000;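 active = activation above the run's mean over test compounds plus 3 SD, cut at about 23% in these data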;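 also: signal is peak over basal fluorescence ratio across the kinetic read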
M5 PAM – potentiates acetylcholine response at human M5 receptor | P08912 | CHO-K1 hM5, Fluo-8 calcium, ACh EC20 PAM; 0% = ACh EC20, 100% = ACh EC100 | activation, % at 3 µM | hit rate 0.3% among 360,000;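 active = activation above the run cutoff, the mean activation of all test compounds plus 3 SD, cut at about 18% in these data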
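system = human M5 receptor in CHO-K1 cells | compound = one concentration, 3 µM final (nominal) | schedule = Post-acetylcholine fluorescence recording 140 s | signal = Fluo-8 calcium dye fluorescence, kinetic read | benchmarks = low control EC20 acetylcholine (0%), high control EC100 acetylcholine (100%) | repeats = singlicate, one well per test compound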
CHRM4 PAM – potentiates acetylcholine response at human M4 receptor; P08173; CHO-K1 hM4/Gqi5, Fluo-8 calcium fluorescence, ACh EC20; 0% = ACh EC20, 100% = maximal ACh; activation, % at 3 µM; hit rate 0.4% among 360,000;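 active = activation above its plate's cutoff, the mean activation of sample wells plus 3 SD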
M4 ag – agonists of human muscarinic M4 receptor (CHRM4). P08173. CHO-K1 hM4/Gqi5, Fluo-8 calcium fluorescence; vehicle 0%, full acetylcholine response 100%. activation, % at 3 µM. hit rate 0.14% among 360,000. AID 624127;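 active = activation above the run mean over all test wells plus 3 SD, cut at about 32% in these data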;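 also: peak over basal fluorescence ratio per well then scaled between controls; 0% = DMSO wells and 100% = acetylcholine at EC100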
CHRM5 antagonist – blocks acetylcholine activation of human M5 receptor; hit rate 0.59% among 360,000; P08912; CHO-hM5 cells, Fluo-8 calcium fluorescence, ACh EC80; inhibition, % at 3 µM;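 active = inhibition above a per-plate cutoff, the mean of that plate's test compounds plus 3 SD, cut at about 27% in these data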;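 also: 0% = acetylcholine EC80 with DMSO and 100% = DMSO without agonist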
* marks the source's active call; other numbers are inactive results. An excerpt weighted towards active compounds, which were near 1.8% of everything screened.

SMILES | M4 antag | CHRM5 agonist | M5 PAM | CHRM4 PAM | M4 ag | CHRM5 antagonist
Brc1cccc(OCCCCN2CCCCC2)c1 | 53.4* | -7.0 | -19.9 | -38.9 | 3.4 | 20.9
Cn1nc(C(C)(C)C)cc1C(=O)N1CCCCC1c1cc(C(=O)Nc2ccccc2)no1 (stereo not given) | -5.8 | 0.9 | -4.0 | -7.4 | 7.1 | 8.4
CN(C(=O)CCN1C(=O)/C(=C/c2ccccc2)SC1=S)C1CCS(=O)(=O)C1 (stereo not given) | -5.2 | 2.0 | 30.5* | 0.2 | 3.3 | 20.5
C/C(=N\Nc1ccc(C(F)(F)F)cn1)c1ccncc1 | -10.1 | -5.2 | 8.5 | 20.9* | 6.0 | 1.4
Cc1cccc(NC(=O)CSCc2nc3c(nnn3Cc3ccc(F)cc3)c(=O)[nH]2)c1C | -1.0 | 0.1 | 2.9 | 0.0 | 0.6 | 6.2
Cc1nnsc1C(=O)N1CCCC(C)(C(=O)NS(=O)(=O)C2CC2)C1 (stereo not given) | -12.9 | 0.4 | -1.5 | 19.5* | 1.8 | -4.8
CN(C)S(=O)(=O)c1ccc(C(=O)OCC(=O)Nc2cccnc2Cl)cc1 | -9.4 | 5.2 | 2.4 | 6.5 | 3.0 | 12.6
Nc1c(-c2ccc(F)c(F)c2)nc2ncccn12 | -2.0 | 4.4 | 3.7 | -3.2 | 1.0 | -1.0
COc1ccccc1N1CCN(C(=O)c2cn(Cc3ccccc3)nc2-c2cccnc2)CC1 | -5.8 | 29.4* | -10.3 | 14.4 | 9.8 | -3.2
COc1cc(C(c2c(C(=O)O)[nH]c3ccccc23)c2c(C(=O)O)[nH]c3ccccc23)ccc1OCc1ccccc1 | 3.7 | -5.5 | 0.0 | -6.9 | 0.5 | 3.7
O=C1c2ccccc2C(=O)N1Nc1ccccc1 | 3.7 | -6.5 | -0.8 | 1.9 | 0.4 | 8.4
CCOC(=O)C1=C[C@@H](CC)N(S(=O)(=O)c2ccc(C)cc2)[C@H]1c1ccccc1 | 3.1 | -3.1 | -5.4 | -9.3 | -2.1 | 2.3
CN(C)CCCNCCCNC(=O)c1ccccn1 | 3.7 | -4.5 | 0.1 | 3.7 | 0.6 | 9.4
CCCCCCCCCCn1c2c(c(=N)c3c1CCC3)CCC2 | 28.5* | -2.9 | -20.1 | -27.5 | 8.2 | 39.4*
CN(C)CCC(Oc1ccccc1OCc1ccccc1)c1ccccc1 (stereo not given) | -0.9 | -10.0 | -33.3 | -54.8 | 26.9 | 27.8*
CCCCC1CC(=O)NC1(C(=O)OCC)C(=O)OCC (stereo not given) | 6.3 | -0.1 | -0.1 | 2.1 | 0.1 | 20.6
C#CC(=O)CC1(CN(Cc2ccccc2)C(=O)OC(C)(C)C)CCCCC1 | 32.0* | -6.5 | -3.0 | -17.4 | 0.2 | 16.2
CCOC(=O)c1sc(NC(=O)c2ccc(Cl)s2)cc1C | -2.2 | 1.3 | -2.6 | 3.6 | 1.2 | -1.4
C/C(=N/NC(=O)c1cc(-c2ccccc2)nc2c(Cl)cccc12)c1cccnc1 | -3.5 | 3.9 | 24.9* | 25.6* | 1.8 | -11.0
Cc1ccc(OCCNC(=O)C(=O)NCc2ccco2)cc1 | 26.9* | -1.6 | -6.9 | -17.5 | 0.6 | -2.7
CNC(=O)C1CCN(S(=O)(=O)c2c(C)noc2/C=C/c2ccc(OC)cc2)CC1 | -3.1 | -5.1 | -22.0 | 2.2 | 0.4 | 80.3*
Cc1c(C(=O)NCc2ccc([N+](=O)[O-])cc2)sc(=O)n1Cc1ccc2c(c1)OCO2 | 5.1 | 24.9* | -13.2 | -10.3 | 21.4 | 7.7
COC(=O)[C@]12CCCCC=C1N(CCC1=CCCCC1)C(=O)[C@H](CC(=O)N1CCN(C(=O)C3CC3)CC1)C2 | -5.2 | 6.9 | -3.7 | -3.4 | 11.2 | -0.8
COc1ccc2oc(C(=O)Nc3ccc(S(=O)(=O)N(C)C4CCN(C)CC4)cc3)c(C)c2c1 | 15.3 | -3.0 | 4.6 | -4.6 | 5.7 | -2.5
CC[n+]1ccccc1/C=C1\Sc2ccc(C)cc2N1C | -9.5 | -1.1 | 0.6 | 2.7 | 0.5 | 0.2
SMILES | M4 antag | CHRM5 agonist | M5 PAM | CHRM4 PAM | M4 ag | CHRM5 antagonist
CC1CCC(NC(=O)c2cccc(S(=O)(=O)N3CCN(c4ccc(F)cc4)CC3)c2)CC1 (stereo not given) | -3.4 | 0.6 | 4.0 | -3.0 | 2.3 | -6.3
COCCNc1oc(COc2cccc(C)c2)nc1C#N | -10.5 | -3.0 | 23.8* | 4.0 | 0.2 | 8.0
O=S(=O)(Nc1ccc(Cc2ccncc2)cc1)c1ccc(Cl)c(Cl)c1 | 33.7* | -7.2 | -20.9 | -32.8 | 8.2 | 7.2
O=C(O)c1cccc(Cn2c(Cl)c(/C=N/NC(=O)c3cccc(O)c3)sc2=O)c1 | 33.1* | 5.4 | 5.8 | 11.7 | 0.1 | -15.9
CC1CCCC(C)N1C(=O)COC(=O)c1ccc(Br)o1 (stereo not given) | 4.0 | -1.3 | -2.3 | 5.7 | 1.1 | 13.1
NC(=O)c1ccsc1NC(=O)CSc1ccccc1F | 5.3 | 4.9 | 0.4 | 2.9 | 4.3 | 2.2
COc1cccc(NC(=O)COC(=O)c2c3c(nc4ccccc24)CCC(C)C3)c1 (stereo not given) | 41.2* | -4.5 | -21.6 | -12.2 | 6.0 | 25.6
CCCCCn1c(=O)[nH]c2cc(C(=O)NCCc3ccc(OC)c(OC)c3)ccc2c1=O | -4.3 | -1.4 | 8.6 | 1.4 | 0.5 | -5.2
Cc1ccc2c(c1)cc1c(=O)n(CC(=O)NCCCc3ccccc3)nc(C)n12 | 32.5* | 2.8 | -11.4 | -9.7 | 18.8 | 4.5
CN1CCN(c2ncnc3c2ncn3[C@H]2CN(Cc3ccc(-c4ccccc4)cc3)C[C@@H](CO)O2)CC1 | -6.8 | 1.9 | -2.0 | -2.0 | 11.0 | -0.8
Cc1[nH]c2ccc3ncccc3c2c1C | -9.8 | -3.3 | -1.4 | 11.2 | 1.6 | -5.9
CCCC#CCN1CCN(C23CC4CC(CC(C4)C2)C3)CC1 | 27.9* | -6.6 | -11.8 | -11.4 | 1.4 | 15.3
COC(=O)c1ccc2nc(-c3cccc(Br)c3)c(Cc3ccsc3)n2c1 | -14.5 | 0.6 | 0.8 | 21.3* | -0.5 | -9.6
Nc1c(C(=O)CSc2n[nH]c(-c3ccccc3)n2)c(=O)[nH]c(=O)n1C1CC1 | 2.6 | 4.8 | 2.4 | 23.4* | 2.1 | -0.5
COc1cc(/C=C/C(=O)O)cc(S(=O)(=O)N2CCN(S(=O)(=O)c3ccc(Cl)cc3)CC2)c1OC | -0.1 | -2.3 | -0.9 | 12.3 | 0.8 | 1.0
CCN(CCCNC(=O)CNC(=O)c1nn(-c2ccc(OC)cc2)c(=O)c2ccccc12)c1cccc(C)c1 | 12.0 | -4.1 | -10.8 | -24.5 | 11.5 | 29.1*
O=C(Nc1nnc(-c2ccco2)o1)C1CC1 | -4.1 | 6.0 | 22.9* | 12.8 | 2.4 | -7.7
CC(NC=C1C(=O)OC(C)(C)OC1=O)C(=O)O (stereo not given) | -1.4 | -0.8 | -4.4 | 5.2 | 0.7 | -1.5
CC1CCN(CCc2nc3cc(NC(=O)C(C)C)ccc3n2C)CC1 | 57.6* | -6.5 | -17.2 | -15.6 | 0.3 | 68.5*
